# Bioassay records as filed in PubChem.
# The entries come from a sample that favours hits as a whole.
# Insulin prom act: TRM-6 insulin promoter activation. TRM-6 cells (human fetal islet line), insulin promoter eGFP reporter, imaging; plate-scaled: unstimulated 0, stimulated control 100. activation, % at 2 µM. 0.81% of 130,000 active;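 active = activation at 2 µM above a set limit, confirmed on inspection of the cell images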;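 note: share of cells whose green reporter signal exceeds an intensity cutoff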
#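 Test system: TRM-6 insulin promoter–eGFP reporter cells / Quantity: 1,000 cells per well / Reagent: tamoxifen inducer, 0.75 µM, in seeding medium / Compound dosing: 2 µM final, single concentration / Schedule: overnight tamoxifen, then two-day compound incubation at 37 °C / Measured by: automated fluorescence imaging of paraformaldehyde-fixed, Hoechst-counterstained cells, green channel / Read-out: percent activation from GFP-positive cell fraction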
# Active calls of the source: *; [ ] = another dose, or the depositor's remark.
SMILES,Insulin prom act
COc1ccc(C2NC(=O)NC(C)=C2C(C)=O)cc1 (stereo unspecified),129
COc1ccc(C(=O)OCC(=O)Nc2ccc(F)cc2F)cc1OC,-3
CS(=O)(=O)N(CC(=O)Nc1ccccc1C(=O)N1CCOCC1)c1ccccc1,252
Cc1cc(C)n(-c2cc(=O)n(C)c(=O)n2C)n1,-3
NC1=NC(c2cn[nH]c2-c2ccc(F)cc2)n2c(nc3ccccc32)N1 (stereo unspecified),109
COc1ccc2cc(-c3cc(C(=O)OCC(=O)Nc4c(C)n(C)n(-c5ccccc5)c4=O)c4ccccc4n3)ccc2c1,325*
CC(=O)NC(CCS(C)(=O)=O)C(=O)Nc1nc(C)cs1 (stereo unspecified),750*
COc1ccc(N2CCN(C(CNC(=O)c3cccc(Cl)c3)c3cccnc3)CC2)cc1 (stereo unspecified),-71
COC(=O)CSCC(=O)Nc1cc2c(cc1C(C)=O)OCO2,-71
CN(C)S(=O)(=O)c1ccc(NC(=O)C2CC(=O)N(Cc3ccccc3)C2)cc1 (stereo unspecified),0
Cc1cc(Cl)cc(Cl)c1OCCOc1cccc2cccnc12,84*
Cc1cc(C)nc(N2C(=O)CC(C(C)c3ccccc3)C2=O)n1 (stereo unspecified),306
CN(C)CCN(C(=O)c1cccc(Cl)c1)c1nc2c(Cl)cccc2s1,-10
CC1(C)NC(=O)N(CC(O)COc2ccccc2-c2ccccc2)C1=O (stereo unspecified),-7
O=C(CN1CCCc2ccccc21)NCc1ccc2c(c1)OCO2,-9
C(#CCN1CCOCC1)COC(c1ccccc1)c1ccccc1,343
COCC(C)NC(=O)NC(=O)c1ccc(Cl)cc1 (stereo unspecified),77*
CC1CCN(C(=O)CSc2nnc(Cc3cccn3C)n2-c2ccc(F)cc2)CC1,-71
COC(=O)Nc1ccccc1C(=O)N1CCC(O)(c2ccc(Cl)cc2)CC1,0
C=CC1C(N2CCOCC2)C(C)(C)S1(=O)=O (stereo unspecified),131
Cc1ccc(/C(O)=C2/C(=O)C(=O)N(CCN3CCOCC3)C2c2ccccn2)cc1 (stereo unspecified),850*
C=C(C)CC(NCCc1ccccc1)c1ccco1 (stereo unspecified),669*[fluoresces]
O=C(CCN1C(=O)c2ccccc2C1=O)OCN1C(=O)c2ccccc2C1=O,-4
CCNC(=O)NC1(C(=O)Nc2ccc3c(c2)CCC3)CCCCC1,-9
CCOC(=O)N1CCC(NC(=O)Cc2ccc(-n3c(=O)[nH]c4ccccc4c3=O)cc2)CC1,500*
SMILES,Insulin prom act
OCCN(Cc1ccccc1)CC1CCCCC1,-77
CCCCn1nnnc1NCc1cccs1,-5
COc1ccc(/C=N/NS(=O)(=O)c2ccccc2)cc1OS(=O)(=O)c1ccc(C)cc1,-7
COc1cccc(/C=N/NC(=O)c2nc(-c3ccccc3)cc(-c3ccccc3)n2)c1,-3
O=C(CN1C2=NCCCN2c2ccccc21)c1cccc(Br)c1,-8
COCCC(=O)N1CCCC(C(=O)c2ccc(Oc3ccccc3)cc2)C1 (stereo unspecified),542*
COc1ccc(/C(O)=C2/C(=O)C(=O)N(CCN(C)C)C2c2cccnc2)cc1OC (stereo unspecified),7
Cc1ccc(C)c(-n2c(SCC(=O)NCC3CCCO3)nnc2-c2ccoc2C)c1 (stereo unspecified),124
O=c1c2ccccc2nc2sc3ccccc3n12,9
CC(c1ccccc1)n1cc(C(=O)NCc2cccnc2)nn1 (stereo unspecified),0
Cc1cc(C)c2nc(SCC(=O)Nc3ccccc3N3CCOCC3)c(C#N)cc2c1,329
CCn1c(SC/C=C/c2ccccc2)nnc1-c1cccs1,191
COc1ccc(CNc2nc3ccccc3n2CCN2CCOCC2)cc1,462*
S=C(c1ccc(-c2ccccc2Cl)o1)N1CCOCC1,7
CCCCc1nc(NCCN2CCOCC2)c(C#N)c2c1COC(C)(C)C2,-9
O=C(Nc1ccccc1C(=O)NCCc1ccccc1)c1ccco1,0
COc1ccc(Cc2ccc(OC)c(N)c2)cc1N,4
O=C(Nc1ccccc1)c1ccc(=O)n(Cc2ccc(F)c(F)c2)c1,-8
O=C1CCCC2=C1C(c1ccccc1)CC(=O)N2c1ccccc1 (stereo unspecified),182*
Cc1cc(C)cc(Oc2ccccc2/C=N\O)c1,223*
COc1cccc(N2CCN(CC(=O)NC(=O)NCc3ccco3)CC2)c1,-8
CCN(CC)S(=O)(=O)c1cccc(C(=O)NC(Cc2c[nH]c3ccccc23)c2nnc3n2CCCCC3)c1 (stereo unspecified),3
COc1ccc(OC)c(Nc2nc(-c3cccs3)cs2)c1,64
Cc1nn(CCOc2ccccc2)c(=O)n1-c1cccc(F)c1,-7
COc1ccccc1NC(=O)CC(NCc1ccccc1)C(=O)O (stereo unspecified),11
SMILES,Insulin prom act
CC(=O)c1cccc(NC(=O)N2CCCC2C(=O)NCc2ccc3c(c2)OCO3)c1 (stereo unspecified),8
CCOC(=O)Cn1c(C)nc2c(C(=O)OCC)sc(C)c2c1=O,76*
CCS(=O)(=O)c1ccc(O)c(NC(=O)c2cc(OC)c(OC)c(OC)c2)c1,0
O=C1C2C3C=CC(C3)C2C(=O)N1/N=C/c1cn(Cc2ccccc2)c2ccccc12 (stereo unspecified),-5
COc1ccc2[nH]c(C)c(C(=O)CN3CC(C)OC(C)C3)c2c1 (stereo unspecified),0
COc1ccccc1C(=O)NNC(=O)c1sccc1-n1cccc1,138
CCOc1cc(N(CC)CC)ccc1/C=C(/C#N)c1nc2ccccc2[nH]1,233*
CCCC(=O)NC(NC1CCS(=O)(=O)C1)C(Cl)(Cl)Cl (stereo unspecified),7
CCOc1ccc(S(=O)(=O)NCC(=O)N(C)Cc2cccnc2)cc1,79*
Cc1cccc(C)c1-n1nnnc1C1(Nc2ccccc2)CCCCC1,4
CCOc1ccc(CCNC(=O)C2CCCN(c3nnc(-n4cccc4)s3)C2)cc1OCC (stereo unspecified),8
COCC(C)NC(=O)c1cccc(Cl)c1 (stereo unspecified),0
CCOC(=O)CC(C#N)c1c[nH]c2ccccc12 (stereo unspecified),-3
O=C(N/N=C/c1c[nH]c2ccccc12)c1[nH]c2ccc(Br)cc2c1-c1ccccc1,233
CCOC(=O)CCN(Cc1sccc1C)S(=O)(=O)c1ccc(F)cc1,77*
O=C(COc1ccc(S(=O)(=O)N2CCCC2)cc1)NCCC1=CCCCC1,374
C/C(=N\Nc1ccc(Cl)c(Cl)c1)c1ccc(-n2ccnc2)cc1,-5
COc1ccc([N+](=O)[O-])cc1NC(=O)CSc1nc(C)c(C)c(C)n1,-3
COc1ccccc1OCc1ccc(C(=O)NCc2ccco2)o1,3
O=C(Nc1ccc(Cl)cn1)c1ccc(COCC(F)(F)C(F)F)o1,0
CCOC(=O)C(C)Sc1nc2ccccc2c(=O)n1CC (stereo unspecified),426*
O=C(CC1CCCCC1)N1CCCC(c2nc(-c3ccc(S(=O)(=O)N4CCCC4)cc3)no2)C1 (stereo unspecified),9
CCOC(=O)c1cnn(-c2cc(Oc3ccccc3C)ncn2)c1N,-10
